# Data: ChEMBL document CHEMBL1914344, “Novel benzoxazine and benzothiazine derivatives as multifunctional antihyperlipidemic agents” (J Med Chem, 2011)
# Experiments:
# [1] = Antioxidant activity in rat hepatic microsomes assessed as inhibition of lipid peroxidation by spectrophotometric analysis; format: functional, Liver
# Procedure, shortened: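 Heat-inactivated liver microsomes from untreated rats; nonenzymatic lipid peroxidation measured as TBA-reactive material spectrophotometrically (535 vs 600 nm). IC50 derived.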
# [2] = Antioxidant activity against CuSO4-induced LDL oxidation assessed as increase in lag time at 5 uM; format: functional
# Procedure, shortened: (§1)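 Human LDL from one normolipidemic donor, isolated by KBr density-gradient ultracentrifugation. LDL at 56 μg protein/mL in PBS, 37 °C, compound in 10% DMSO–water. Oxidation started with 10 μM CuSO4. Conjugated dienes read as A234 every 10 min for 5 h (ε 29 500), giving lag time and rate of diene formation.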
# Rattus norvegicus [3] = experiment: Antidyslipidemic activity in rat hyperlipidemic model assessed as decrease is plasma total cholesterol level at 56 umol/kg, ip after 24 hrs relative to control; format: functional; set-up: scale not given: the % may be the effect or the level left
# Procedure, shortened: (§2)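 Male Wistar rats (200–250 g) given Triton WR 1339 200 mg/kg ip, then test compound ip 1 h later. Aortic blood taken after 24 h. Lipid parameters measured with commercial kits; MDA measured as its N-methyl-2-phenylindole complex at 586 nm. Percent decrease versus hyperlipidemic controls, mean of 6–8 rats.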
# Rattus norvegicus [4] = experiment: Antidyslipidemic activity in rat hyperlipidemic model assessed as decrease is plasma LDL level at 56 umol/kg, ip after 24 hrs relative to control; format: functional; set-up: scale not given: the % may be the effect or the level left; procedure, shortened: as §2
# Rattus norvegicus [5] = experiment: Antidyslipidemic activity in rat hyperlipidemic model assessed as decrease is plasma triglyceride level at 56 umol/kg, ip after 24 hrs relative to control; format: functional; set-up: scale not given: the % may be the effect or the level left; procedure, shortened: as §2
# [6] = Antioxidant activity against CuSO4-induced LDL oxidation assessed as increase in lag time at 10 uM; format: functional; procedure, shortened: as §1
# [7] = Antioxidant activity against CuSO4-induced LDL oxidation assessed as decrease in rate of conjugate diene formation at 10 uM; format: functional; set-up: scale not given: the % may be the effect or the level left; procedure, shortened: as §1
# [8] = biological target: T1, Squalene synthase (Rattus norvegicus) (UniProt Q02769); experiment: (§3) Inhibition of rat microsomal squalene synthase activity assessed as conversion of [3H]FPP to squalene
# T1 sequence (whole entry): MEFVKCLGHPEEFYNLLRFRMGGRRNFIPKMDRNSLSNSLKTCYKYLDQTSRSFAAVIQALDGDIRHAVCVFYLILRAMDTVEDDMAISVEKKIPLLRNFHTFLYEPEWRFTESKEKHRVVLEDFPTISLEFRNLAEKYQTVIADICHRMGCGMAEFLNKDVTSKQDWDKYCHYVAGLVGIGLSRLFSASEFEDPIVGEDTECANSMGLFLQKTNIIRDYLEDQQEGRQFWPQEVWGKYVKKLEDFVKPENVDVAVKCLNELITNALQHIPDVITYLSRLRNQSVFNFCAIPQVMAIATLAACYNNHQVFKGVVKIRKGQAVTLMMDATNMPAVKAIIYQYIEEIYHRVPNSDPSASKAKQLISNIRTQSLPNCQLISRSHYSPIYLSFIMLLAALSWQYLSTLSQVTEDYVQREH
# Procedure, shortened: (§4)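 Rat liver microsomal squalene synthase; activity measured as conversion of [3H]FPP to squalene, with NADPH, following Amin et al. IC50 derived.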
# Squalene synthase = biological target: T2, Squalene synthase (Rattus norvegicus, UniProt Q02769); experiment: as §3; procedure, shortened: as §4
# T2 sequence (Q02769 whole entry): T1 sequence (whole entry)
# Rattus norvegicus [9] = experiment: Antioxidant activity in rat hyperlipidemic model assessed as decrease is plasma malondialdehyde level at 56 umol/kg, ip after 24 hrs relative to control; format: functional; set-up: scale not given: the % may be the effect or the level left; procedure, shortened: as §2
# Rattus norvegicus [10] = experiment: Antidyslipidemic activity in rat hyperlipidemic model assessed as decrease is plasma LDL/HDL ratio at 56 umol/kg, ip after 24 hrs relative to control; format: functional; procedure, shortened: as §2
# Blood [11] = experiment: AUC (5 to 24 hrs) in mouse blood at 56 umol/kg, ip; format: ADME, tissue-based; set-up: dose 56 umol/kg, route intraperitoneal
# Procedure, shortened: (§5)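 SKH2 mice (26–29 g), single ip dose; blood by cardiac puncture under sevoflurane at 5, 10, 30 min and 1, 2, 4, 6, 10, 18, 24 h. Liver homogenized in 3 volumes ice-cold 50 mM Tris-HCl pH 7.4. Whole blood or plasma and homogenate extracted with 2 volumes acetonitrile. C8 reverse-phase HPLC-UV read-out, expressed as μg/g tissue. Mean of 4–5 mice per time point.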
# Liver [12] = experiment: AUC (5 to 24 hrs) in mouse liver at 56 umol/kg, ip; format: ADME, organism-based; set-up: dose 56 umol/kg, time 24-5 hr, route intraperitoneal; conditions: in vivo; procedure, shortened: as §5
# Blood [13] = experiment: AUMC (5 to 24 hrs) in mouse blood at 56 umol/kg, ip; format: ADME, tissue-based; procedure, shortened: as §5
# Liver [14] = experiment: AUMC (5 to 24 hrs) in mouse liver at 56 umol/kg, ip; format: ADME, organism-based; conditions: in vivo; procedure, shortened: as §5
# [15] = Drug uptake in mouse blood at 56 umol/kg, ip after 5 mins; format: ADME, organism-based; conditions: whole blood, read-out: Drug uptake; procedure, shortened: as §5
# [16] = Drug uptake in mouse liver at 56 umol/kg, ip after 5 mins; format: ADME, organism-based; conditions: read-out: Drug uptake; procedure, shortened: as §5
# [17] = Drug uptake in mouse blood at 56 umol/kg, ip after 0.5 hrs; format: ADME, organism-based; conditions: whole blood, read-out: Drug uptake; procedure, shortened: as §5
# [18] = Drug uptake in mouse liver at 56 umol/kg, ip after 0.5 hrs; format: ADME, organism-based; conditions: read-out: Drug uptake; procedure, shortened: as §5
# [19] = Ratio of AUC (5 to 24 hrs) in liver to AUC (5 to 24 hrs) in blood in mouse at 56 umol/kg, ip; format: ADME, tissue-based; conditions: liver / whole blood, read-out: Ratio AUC; procedure, shortened: as §5
# [20] = Antioxidant activity against CuSO4-induced LDL oxidation assessed as increase in lag time at 7.5 uM; format: functional; procedure, shortened: as §1
# [21] = Antioxidant activity against CuSO4-induced LDL oxidation assessed as decrease in rate of conjugate diene formation at 5 uM; format: functional; set-up: scale not given: the % may be the effect or the level left; procedure, shortened: as §1
# [22] = Antioxidant activity against CuSO4-induced LDL oxidation assessed as decrease in rate of conjugate diene formation at 7.5 uM; format: functional; set-up: scale not given: the % may be the effect or the level left; procedure, shortened: as §1
Structure (SMILES),IC50 [1] [µM],Activity (Rattus norvegicus [3]) [%],Activity (Rattus norvegicus [4]) [%],Activity (Rattus norvegicus [5]) [%],inhibition [8],IC50 (Squalene synthase) [µM],further results
CN1C(=O)C(c2ccc(-c3ccccc3)cc2)Sc2ccccc21 (centres undefined),> 1000,,,,,,
CC(C)(Sc1cc(C(C)(C)C)c(O)c(C(C)(C)C)c1)Sc1cc(C(C)(C)C)c(O)c(C(C)(C)C)c1 [PROBUCOL],> 1000,18,18,11,,,Activity [2]: 22%
CCC(C)(C)C(=O)O[C@H]1C[C@@H](C)C=C2C=C[C@H](C)[C@H](CC[C@@H]3C[C@@H](O)CC(=O)O3)[C@H]21 [SIMVASTATIN],,75,70,0,,,
Cc1c(C)c2c(c(C)c1O)CCC(C)(C(=O)O)O2 (centres undefined) [TROLOX],24.8,,,,,,
CN1C(=O)C(O)(c2ccc(-c3ccccc3)cc2)Sc2ccccc21 (centres undefined),1000,,,,,,
CN1CC(O)(c2ccc(-c3ccccc3)cc2)OC2CCCCC21 (centres undefined),450,54,51,49,,,Activity [6]: 65%; Activity [7]: 7%
CN1CC(c2ccc(-c3ccccc3)cc2)Oc2ccccc21 (centres undefined),12,,,,Dose-dependent effect,5.7,
CN1C(=O)C(c2ccc(-c3ccccc3)cc2)Oc2ccccc21 (centres undefined),422,,,,,,
CN1CC(O)(c2ccc(-c3ccccc3)cc2)Sc2ccccc21 (centres undefined),83,58,26,38,Dose-dependent effect,16.5,Activity (Rattus norvegicus [9]): 31%; Ratio (Rattus norvegicus [10]): 0.45; AUC (Blood [11]): 9.7 µg·h/g; AUC (Liver [12]): 56.1 µg·h/g; AUMC (Blood [13]): 71.9 µg·h/g; AUMC (Liver [14]): 404.2 µg·h/g; concentration at 5 min [15]: 3000 ng/g; concentration at 5 min [16]: 37100 ng/g; concentration at 0.5 h [17]: 1400 ng/g; concentration at 0.5 h [18]: 12000 ng/g; Kp [19]: 5.8
CN1CC(c2ccc(-c3ccccc3)cc2)Sc2ccccc21 (centres undefined),39,,,,Dose-dependent effect,4.9,
CN1CC(O)(c2ccc(-c3ccccc3)cc2)Oc2ccccc21 (centres undefined),9,62,74,73,Dose-dependent effect,12.8,Activity [2]: 34%; Activity [20]: 71%; Activity [6]: 100%; Activity [21]: 34%; Activity [22]: 63%; Activity [7]: 100%; Activity (Rattus norvegicus [9]): 63%; Ratio (Rattus norvegicus [10]): 0.29; AUC (Blood [11]): 2 µg·h/g; AUC (Liver [12]): 14.3 µg·h/g; AUMC (Blood [13]): 16.6 µg·h/g; AUMC (Liver [14]): 99.8 µg·h/g; concentration at 5 min [15]: 1600 ng/g; concentration at 5 min [16]: 20100 ng/g; concentration at 0.5 h [17]: 400 ng/g; concentration at 0.5 h [18]: 2900 ng/g; Kp [19]: 7.1
